Measurements pooled from the literature.
Lines come from different studies, so protocols differ. Converted amounts (≈) assume the structure as drawn.

Cc1ccc2nc(-c3ccc(Cl)c(Cl)c3)n(Cc3ccccc3)c2c1
MIC (Staphylococcus aureus; microbial growth, broth dilution; ATCC43300 MRSA; drug-resistant strain): 32 µg/mL (≈ 87.1 µM)

O=C(O)c1cn(C2CC2)c2cc(N3CCNCC3)c(F)cc2c1=O
inhibition zone (Micrococcus luteus; microbial growth; ATCC10240; 5 µg/mL, 20 h): 0 mm

CSc1ccc(-c2nc3ccccc3[nH]2)cc1
MIC (Staphylococcus aureus; microbial growth, broth dilution; ATCC43300 MRSA; drug-resistant strain): 32 µg/mL (≈ 133 µM)

COc1ccc2c(C(=O)C(=O)NCCc3c[nH]c4ccccc34)cn(Cc3ccc(Cl)cc3)c2c1
IC50 (C4-2; cell growth or viability, MTT): > 100 µM

CCOC(=O)c1cc(-c2cccc(NC(=O)Nc3ccc(Cl)c(Cl)c3)c2)on1
MIC (Escherichia coli; microbial growth, broth dilution; ATCC25922): > 64 µg/mL

Cc1c2cnccc2c(C)c2c1c1ccccc1n2Cc1ccccc1
IC50 (MDA-MB-468; cell growth or viability, MTT): 18 µM

COC(=O)c1cc(-c2cccc(NC(=S)Nc3ccc(F)c(Cl)c3)c2)on1
MIC (Escherichia coli; microbial growth, broth dilution; ATCC25922): > 64 µg/mL

COc1ccc(-c2nc3ccccc3[nH]2)cc1O
MIC (Staphylococcus aureus; microbial growth, broth dilution; ATCC43300 MRSA; drug-resistant strain): 256 µg/mL (≈ 1070 µM)

COc1ncnc2c1ncn2[C@@H]1O[C@H](CO)[C@@H](O)[C@H]1O
IC50 (Severe acute respiratory syndrome coronavirus; plaque formation, inhibitor; Vero C1008): > 300 µM

COC(=O)c1cc(-c2cccc(NC(=O)Nc3ccc(Cl)c(Cl)c3)c2)on1
MIC (Escherichia coli; microbial growth, broth dilution; ATCC25922): > 64 µg/mL

Cc1ccc2nc(-c3ccccc3Cl)[nH]c2c1
MIC (Staphylococcus aureus; microbial growth, broth dilution; ATCC43300 MRSA; drug-resistant strain): 256 µg/mL (≈ 1050 µM)

O=C(NCCc1c[nH]c2ccccc12)C(=O)c1cn(Cc2ccc(Cl)cc2)c2ccccc12
IC50 (C4-2; cell growth or viability, MTT): > 100 µM

CCCCCCCCCOc1ccc2[nH]cc(CCN)c2c1
IC50 (HN-6; cell growth or viability; 72 h): 15.9 µM

Nc1nc(Cl)c2ncn([C@@H]3O[C@H](CO)[C@@H](O)[C@H]3O)c2n1
IC50 (Severe acute respiratory syndrome coronavirus; plaque formation, inhibitor; Vero C1008): > 300 µM

Cc1ccc2nc(-c3ccc(Cl)cc3Cl)[nH]c2c1
MIC (Staphylococcus aureus; microbial growth, broth dilution; ATCC43300 MRSA; drug-resistant strain): 128 µg/mL (≈ 462 µM)

COC(=O)c1cc(-c2cccc(NC(=S)Nc3ccccc3Cl)c2)on1
MIC (Escherichia coli; microbial growth, broth dilution; ATCC25922): > 64 µg/mL

C=CCn1c(-c2ccc(OC)c(OC)c2)nc2ccccc21
MIC (Staphylococcus aureus; microbial growth, broth dilution; ATCC43300 MRSA; drug-resistant strain): 128 µg/mL (≈ 435 µM)

CCCCCCNC(=S)Nc1cccc(-c2cc(C(=O)OC)no2)c1
MIC (Escherichia coli; microbial growth, broth dilution; ATCC25922): > 64 µg/mL

c1ccc2[nH]c(-c3ccncc3)nc2c1
MIC (Staphylococcus aureus; microbial growth, broth dilution; ATCC43300 MRSA; drug-resistant strain): 256 µg/mL (≈ 1310 µM)

COC(=O)c1cc(-c2cccc(NC(=O)Nc3ccccc3)c2)on1
MIC (Escherichia coli; microbial growth, broth dilution; ATCC25922): > 64 µg/mL

Nc1ncnc2c([C@@H]3N[C@H](CO)[C@@H](O)[C@H]3O)c[nH]c12
inhibition (Severe acute respiratory syndrome coronavirus; viral replication, inhibitor; Vero 76; 0.3 µM): 0.9%

COC(=O)c1cc(-c2cccc(NC(=O)Nc3ccc(OC)cc3)c2)on1
MIC (Escherichia coli; microbial growth, broth dilution; ATCC25922): > 64 µg/mL

OCC(CCn1cnc2c(Cl)ncnc21)COCc1ccccc1 (centres unmarked)
IC50 (Severe acute respiratory syndrome coronavirus; plaque formation, inhibitor; Vero C1008): > 300 µM

CN(C)c1ccc(-c2nc3ccccc3[nH]2)cc1
MIC (Staphylococcus aureus; microbial growth, broth dilution; ATCC43300 MRSA; drug-resistant strain): 128 µg/mL (≈ 539 µM)

OC[C@@H]1C[C@@H](O)[C@H](n2cnc3c(Cl)ncnc32)O1
IC50 (Severe acute respiratory syndrome coronavirus; plaque formation, inhibitor; Vero C1008): > 300 µM

Cn1cnc2nc(NCc3ccc(Cl)c(Cl)c3)[nH]c(=O)c21
MIC (Lactobacillus acidophilus; microbial growth, agar dilution; 48 h): 8 µg/mL (≈ 24.7 µM)
